# The source made the active and inactive calls. The rule behind the calls is not given here.
# Assays:
# HL-60 [1] = assay: Increase in caspase 3/7 activation in human HL60 cells using Ac-DEVD-ACC as substrate at 3 ug/ml after 24 hrs by fluorescence assay relative to control; assay type: functional, cell-based
# How it was run: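 HL-60 exposed 24 h to 3 µg/mL (DMSO control), lysed at 1.2 × 10^6 cells/mL in HEPES/sucrose/Triton lysis buffer pH 7.3 for 30 min at 4°C. Lysate added to DTT-containing reaction buffer with Ac-DEVD-ACC at 10 µM final (ex 360/em 460 nm). Fluorescence recorded 90 min at 37°C, normalized to Lowry protein, and expressed relative to untreated control; three experiments.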
# [2] = Selectivity index, ratio of IC50 for mouse BALB/3T3 cells to IC50 for human Raji cells; assay type: toxicity; settings: BALB/3T3 cells versus Raji cells, read-out: Ratio IC50
# [3] = Selectivity index, ratio of IC50 for human MCF10 cells to IC50 for human MCF7 cells; assay type: toxicity; settings: MCF10 cells versus MCF7 cells, read-out: Ratio IC50
# How it was run: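 Selectivity index is the ratio of the IC50 for the normal line to the IC50 for the cancer line. Both IC50 values come from 72 h antiproliferative assays: SRB for adherent cells, MTT for HL-60.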
# PC-3 = assay: Antiproliferative activity against human PC3 cells; assay type: functional, cell-based
# [4] = Selectivity index, ratio of IC50 for mouse BALB/3T3 cells to IC50 for human K562 cells; assay type: toxicity; settings: BALB/3T3 cells versus K562 cells, read-out: Ratio IC50
# HT-29 = assay: Antiproliferative activity against human HT-29 cells at 290 uM; assay type: functional, cell-based
# [5] = Selectivity index, ratio of IC50 for mouse BALB/3T3 cells to IC50 for human LNCAP cells; assay type: toxicity; settings: BALB/3T3 cells versus LNCAP cells, read-out: Ratio IC50
# [6] = Acute toxicity in Wistar rat assessed as mortaliity topically applied to shaved dorsal skin as single dose for 24 hrs measured for 14 days; settings: in vivo, topical or ocular
# How it was run: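 Wistar rats, 5 males and 5 females; single 2000 mg/kg bw dermal application to shaved dorsal skin (about 41 cm2 per male, 31 cm2 per female) for 24 h. General and detailed clinical observations daily over a 14-day observation period, then animals euthanized; treated skin examined for pathological changes.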
# [7] = Selectivity index, ratio of IC50 for mouse BALB/3T3 cells to IC50 for human MCF7 cells; assay type: toxicity; settings: BALB/3T3 cells versus MCF7 cells, read-out: Ratio IC50
# How it was run: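 Selectivity index is the BALB/3T3 IC50 divided by the MCF-7 IC50. Both adherent lines were plated at 1 × 10^4 per well, dosed 24 h later with 0.01–1000 µg/mL (diluted from 20 mg/mL DMSO stock) for 72 h, then fixed with cold TCA and stained with SRB, reading at 540 nm. Triplicate wells; 3–5 repeat experiments.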
# HL-60 [8] = assay: Cell cycle arrest in human HL60 cells assessed as accumulation at G0/G1 phase at 1 to 3 ug/ml after 72 hrs by propidium iodide staining based flow cytometry; assay type: functional
# How it was run: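 HL-60 seeded at 2 × 10^5 cells/mL 24 h before treatment, exposed 72 h to 1 or 3 µg/mL, with DMSO solvent and cisplatin controls. Cells fixed in 70% ethanol at −20°C, treated with RNase 8 µg/mL at 37°C for 1 h, stained 30 min with PI 50 µg/mL at 4°C. DNA content by flow cytometry; three independent experiments, mean ± SD.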
# LNCaP = assay: Antiproliferative activity against human LNCAP cells; assay type: functional, cell-based
# [9] = Selectivity index, ratio of IC50 for mouse BALB/3T3 cells to IC50 for human HL60 cells; assay type: toxicity; settings: BALB/3T3 cells versus HL60 cells, read-out: Ratio IC50
# How it was run: (§1)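 Ratio of the BALB/3T3 IC50 to the HL-60 or HL-60/MX2 IC50. Cells were plated at 1 × 10^4 per well 24 h before dosing and exposed for 72 h to 0.01–1000 µg/mL from DMSO stock. BALB/3T3 was read by SRB (TCA fix, 540 nm) and the leukemia lines by MTT (4 h, SDS/DMF lysis, 570 nm). Triplicates; 3–5 experiments.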
# [10] = Selectivity index, ratio of IC50 for mouse BALB/3T3 cells to IC50 for human HL60/MX2 cells; assay type: toxicity; settings: BALB/3T3 cells versus HL60/MX2 cells, read-out: Ratio IC50; how it was run: as §1
# [11] = Antioxidant activity assessed as DPPH free radical scavenging activity; assay type: functional
# MCF7 = assay: Potency index, ratio of bestatin IC50 to compound IC50 for human MCF7 cells; assay type: functional
# HL-60 [12] = assay: Induction of autophagy in human HL60 cells assessed as accumulation of LC3b-2 at 1 ug/ml after 72 hrs by Western-blot analysis; assay type: functional, cell-based
# How it was run: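 HL-60 (2 × 10^5 cells/mL) treated 72 h at 1 µg/mL with DMSO control, then lysed in RIPA buffer with protease/phosphatase inhibitors. 100 µg protein resolved on 4–20% gels and transferred to nitrocellulose. Probed with rabbit primary antibody, fluorescein-linked anti-rabbit secondary, then anti-fluorescein–alkaline phosphatase with ECF substrate; fluorescence scanned. Densitometry normalized to actin, reported as fold change versus control.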
# HL-60 [13] = assay: Decrease in mitochondrial membrane potential in human HL60 cells at 3 ug/ml after 24 hrs using JC-1 staining based flow cytometry relative to control; assay type: functional, cell-based
# How it was run: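 HL-60 treated 24 h at 3 µg/mL alongside DMSO control; […] for 24 h served as the low-potential control. Cells stained with JC-1 at 10 µg/mL final for 30 min at 37°C in the dark, washed, and analysed by flow cytometry (red aggregates vs green monomers). Three independent experiments, mean ± SD.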
# DU-145 = assay: Antiproliferative activity against human DU145 cells; assay type: functional, cell-based
# K562 = assay: Antiproliferative activity against human K562 cells; assay type: functional, cell-based
# [14] = Acute toxicity in Balbc/cmdb mouse assessed as clinical signs at 300 mg/kg, po administered as single dose in first stage of experiment measured immediately post dose; assay type: organism-based; settings: in vivo
# How it was run: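 Acute toxic class method per OECD Guideline 423 / EU Method B.1 tris, run in three stages of three female Balbc/cmdb mice each. Fasted about 3 h, then given a single dose by metal stomach tube in DMSO at 0.5 mL/100 g bw. Stage doses were 300, 2000, then 2000 mg/kg bw. General and detailed clinical observations daily for 14 days; body weights recorded.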
# A549 = assay: Potency index, ratio of bestatin IC50 to compound IC50 for human A549 cells; assay type: functional
# HL-60 [15] = assay: Antiproliferative activity against human HL60 cells after 72 hrs by MTT assay; assay type: functional, cell-based; settings: HL-60, 72 h
# How it was run: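 Leukemia cells seeded at 1 × 10^4 per well 24 h before adding compounds (0.01–1000 µg/mL from DMSO stock), exposed 72 h. MTT (5 mg/mL stock) added for 4 h, then DMF/SDS lysis mixture; absorbance at 570 nm read after 24 h. Triplicates per experiment, 3–5 repeats; IC50 calculated per experiment, reported as mean ± SD.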
structure (smiles),measurement,setting,value
CCOC(=O)C1(C(=O)OCC)Cc2cc(OCc3ccccc3)cc(OCc3ccccc3)c2C=N1,Activity,HL-60 [1],Active
same,selectivity ratio,[2],59.8
same,selectivity ratio,[3],4 to 8
same,IC50,PC-3,4.2 µM
same,selectivity ratio,[4],0.5
same,growth inhibition (GI),HT-29,inactive
same,selectivity ratio,[5],10.9
same,LD50 at 14 days,[6],> 2000 mg/kg
same,selectivity ratio,[7],3.7
same,Activity,HL-60 [8],Active
same,IC50,LNCaP,3.3 µM
same,selectivity ratio,[9],5.8
same,selectivity ratio,[10],7
same,IC50,[11],1000 µM
same,Ratio IC50,MCF7,15
same,Activity,HL-60 [12],inactive
same,Activity,HL-60 [13],Active
same,IC50,DU-145,7.5 µM
same,IC50,K562,70 µM
same,Activity,[14],Toxic
same,Ratio IC50,A549,18
same,IC50,HL-60 [15],6.2 µM

# — ChEMBL document CHEMBL4428115, “Molecular docking studies, biological and toxicity evaluation of dihydroisoquinoline derivatives as potential anticancer agents” (Bioorg Med Chem, 2016)
